Experimental data taken from ChEMBL document CHEMBL4706639, “Discovery of Novel Azetidine Amides as Potent Small-Molecule STAT3 Inhibitors” (J Med Chem, 2021).
The source made the active and inactive calls. The rule behind the calls is not given here.

Legend:
[1] = tested on: MDA-MB-468; assay: Antiproliferative activity against human MDA-MB-468 cells harbouring STAT3 assessed as reduction in cell viability incubated for 72 hrs by CyQuant assay; format: functional, cell-based; conditions: MDA-MB-468, 72 h
[2] = tested on: MDA-MB-231; assay: Antiproliferative activity against human MDA-MB-231 cells assessed as reduction in cell viability incubated for 72 hrs by CyQuant assay; format: functional, cell-based; conditions: MDA-MB-231, 72 h
[3] = tested on: MDA-MB-231; assay: Anticlonogenic activity against human MDA-MB-231 cells assessed as inhibition of colony formation at 0.5 to 1 uM incubated for 4 hrs by crystal violet staining based assay; format: functional, cell-based; conditions: dose 0.5-1 µM
Outline: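 MDA-MB-231 cells seeded as single-cell cultures (250 cells per well), treated once the next day with compound at 0–1 μM and grown until large colonies were visible. Colonies stained with crystal violet for 4 h and photographed. Three independent determinations.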

[4] = target: Signal transducer and activator of transcription 3 (Mus musculus, UniProt P42227); assay: Inhibition of oligonucleotide [32P]-labelled 5'-AGCITCATTTCCCGTAAATCCCTA probe binding to STAT3 SH2 domain in mouse NIH3T3/v-Src nuclear extract preincubated for 30 mins followed by hSIE probe addition by EMSA analysis; format: subcellular, Nucleus
[5] = tested on: MCF7; assay: Antiproliferative activity against human MCF7 cells assessed as reduction in cell viability incubated for 72 hrs by CyQuant assay; format: functional, cell-based; conditions: MCF7, 72 h
[6] = tested on: MCF-10A; assay: Cytotoxicity against human MCF-10A cells assessed as reduction in cell viability incubated for 72 hrs by CyQuant assay; format: cell-based
[7] = target: T1, Signal transducer and activator of transcription 1 (Mus musculus) (UniProt P42225); assay: Inhibition of oligonucleotide [32P]-labelled 5'-AGCITCATTTCCCGTAAATCCCTA probe binding to STAT1 homodimer in mouse NIH3T3 nuclear extract at 10 uM preincubated for 30 mins followed by hSIE probe addition by EMSA analysis
T1 sequence (whole entry): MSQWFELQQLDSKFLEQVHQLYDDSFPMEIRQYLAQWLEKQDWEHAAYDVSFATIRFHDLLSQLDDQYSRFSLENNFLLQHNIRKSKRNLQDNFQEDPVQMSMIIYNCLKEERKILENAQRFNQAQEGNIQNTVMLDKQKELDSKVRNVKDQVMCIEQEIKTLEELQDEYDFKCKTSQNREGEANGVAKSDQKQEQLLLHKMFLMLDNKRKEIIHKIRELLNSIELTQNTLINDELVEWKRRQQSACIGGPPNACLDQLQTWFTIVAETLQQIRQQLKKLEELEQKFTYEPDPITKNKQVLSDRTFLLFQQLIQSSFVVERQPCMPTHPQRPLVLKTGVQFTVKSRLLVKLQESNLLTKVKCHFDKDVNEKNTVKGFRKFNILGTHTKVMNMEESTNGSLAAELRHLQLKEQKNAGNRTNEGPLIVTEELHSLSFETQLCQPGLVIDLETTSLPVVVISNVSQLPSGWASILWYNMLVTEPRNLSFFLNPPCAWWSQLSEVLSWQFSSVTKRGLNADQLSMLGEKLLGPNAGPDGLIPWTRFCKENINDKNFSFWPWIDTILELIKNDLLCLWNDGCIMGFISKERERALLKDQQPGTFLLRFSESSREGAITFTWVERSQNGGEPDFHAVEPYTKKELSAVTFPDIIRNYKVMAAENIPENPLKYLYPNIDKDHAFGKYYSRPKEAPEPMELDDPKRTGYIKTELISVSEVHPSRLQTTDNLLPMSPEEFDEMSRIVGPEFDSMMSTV

[8] = tested on: NIH3T3; assay: Inhibition of oligonucleotide [32P]-labelled 5'-AGATTTCTAGGAATTCAA probe binding to STAT5 homodimer in mouse NIH3T3 nuclear extract at 10 uM preincubated for 30 mins followed by MGFe probe addition by EMSA analysis
[9] = tested on: MDA-MB-231; assay: Antiproliferative activity against human MDA-MB-231 cells harbouring STAT3 assessed as reduction in cell viability at upto 10 uM incubated for 72 hrs by CyQuant assay; format: functional, cell-based; conditions: MDA-MB-231, 72 h

Signal transducer and activator of transcription 3, sequence (P42227 whole entry, the tested form may be a part): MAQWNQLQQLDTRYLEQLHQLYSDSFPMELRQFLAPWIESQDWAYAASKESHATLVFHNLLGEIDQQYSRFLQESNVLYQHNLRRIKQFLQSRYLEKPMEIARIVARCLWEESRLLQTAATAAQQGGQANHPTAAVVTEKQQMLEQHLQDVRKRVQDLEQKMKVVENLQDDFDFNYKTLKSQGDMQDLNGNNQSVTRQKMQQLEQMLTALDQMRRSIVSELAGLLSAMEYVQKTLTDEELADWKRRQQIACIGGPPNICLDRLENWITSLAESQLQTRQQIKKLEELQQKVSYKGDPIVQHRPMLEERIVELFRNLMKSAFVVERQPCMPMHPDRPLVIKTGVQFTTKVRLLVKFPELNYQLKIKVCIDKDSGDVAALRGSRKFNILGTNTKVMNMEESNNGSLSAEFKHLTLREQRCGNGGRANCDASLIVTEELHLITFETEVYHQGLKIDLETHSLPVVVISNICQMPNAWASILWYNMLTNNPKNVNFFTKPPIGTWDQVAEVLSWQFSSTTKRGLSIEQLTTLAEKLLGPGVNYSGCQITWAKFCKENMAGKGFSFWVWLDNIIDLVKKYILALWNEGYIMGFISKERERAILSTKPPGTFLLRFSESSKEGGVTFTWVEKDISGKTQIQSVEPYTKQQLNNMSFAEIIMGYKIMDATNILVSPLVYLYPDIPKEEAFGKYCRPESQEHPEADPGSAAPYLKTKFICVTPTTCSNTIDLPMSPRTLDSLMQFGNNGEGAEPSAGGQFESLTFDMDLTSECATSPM

Compound | EC50 [1] [nM] | EC50 [2] [nM] | EC50 [5] [µM] | EC50 [6] [µM] | further results
O=C([C@H]1CCN1S(=O)(=O)c1c(F)c(F)c(F)c(F)c1F)N(Cc1ccc(C2CCCCC2)cn1)c1ccc2nn[nH]c2c1 | 5100 | 6600 | – | – | –
COC(=O)c1ccc(N(Cc2cnc(C3CCCCC3)cn2)C(=O)[C@H]2CCN2S(=O)(=O)c2c(F)c(F)c(F)c(F)c2F)c(F)c1 | 1400 | – | 8.9 | 4 | inhibition [3]: Active; IC50 [4]: > 10 µM
Cn1ccc2cc(N(Cc3ccc(C4CCCCC4)cn3)C(=O)[C@H]3CCN3S(=O)(=O)c3c(F)c(F)c(F)c(F)c3F)ccc2c1=O | – | 2300 | 2.8 | 4.4 | –
O=C1NCc2cc(N(Cc3ccc(C4CCCCC4)cn3)C(=O)[C@H]3CCN3S(=O)(=O)c3c(F)c(F)c(F)c(F)c3F)c(F)cc21 | – | 2000 | – | – | –
NC(=O)c1ccc(N(Cc2ccc(C3CCCCC3)cn2)C(=O)[C@H]2CCN2S(=O)(=O)c2c(F)c(F)c(F)c(F)c2F)cc1O | 2600 | 2900 | 4.6 | 7.2 | –
O=C(O)c1ccc(N(Cc2ccc(C3CCOCC3)cc2)C(=O)[C@H]2CCN2S(=O)(=O)c2c(F)c(F)c(F)c(F)c2F)cc1O | – | – | – | – | inhibition [7]: Active; inhibition [8]: Active
COC(=O)c1ccc(N(Cc2ccc(C3CCCCC3)cc2)C(=O)[C@H]2CCN2S(=O)(=O)c2c(F)c(F)c(F)c(F)c2F)cc1O | – | 2700 | – | – | inhibition [7]: Active; IC50 [4]: > 4 µM; inhibition [8]: Active
O=C(NO)c1ccc(N(Cc2ccc(C3CCCCC3)cc2)C(=O)[C@H]2CCN2S(=O)(=O)c2c(F)c(F)c(F)c(F)c2F)cc1 | – | 5000 | 6.8 | 7.9 | –
CONC(=O)c1ccc(N(Cc2ccc(C3CCCCC3)cn2)C(=O)[C@H]2CCN2S(=O)(=O)c2c(F)c(F)c(F)c(F)c2F)cc1O | 3900 | 6700 | – | – | –
COC(=O)c1ccc(N(Cc2ccc(C3CCCCC3)cc2)C(=O)[C@H]2CCN2S(=O)(=O)c2c(F)c(F)c(F)c(F)c2F)c(F)c1 | – | 4400 | – | – | inhibition [7]: Active; IC50 [4]: > 4 µM; inhibition [8]: Active
O=C(NO)c1ccc(N(Cc2ccc(C3CCCCC3)cc2)C(=O)[C@H]2CCN2S(=O)(=O)c2c(F)c(F)c(F)c(F)c2F)c(F)c1 | – | – | – | – | inhibition [7]: Active; inhibition [8]: Active
COC(=O)c1ccc(N(Cc2ccc(C3CCCCC3)nc2)C(=O)[C@H]2CCN2S(=O)(=O)c2c(F)c(F)c(F)c(F)c2F)cc1O | – | 2000 | – | – | –
O=C([C@H]1CCN1S(=O)(=O)c1c(F)c(F)c(F)c(F)c1F)N(Cc1cnc(C2CCCCC2)cn1)c1ccc2nn[nH]c2c1 | 2300 | 2100 | – | – | –
O=C([C@H]1CCN1S(=O)(=O)c1c(F)c(F)c(F)c(F)c1F)N(Cc1cnc(C2CCCCC2)cn1)c1ccc2c(=O)[nH]ncc2c1 | – | 4800 | – | – | –
O=C1NCc2cc(N(Cc3ccc(C4CCCCC4)cn3)C(=O)[C@H]3CCN3S(=O)(=O)c3c(F)c(F)c(F)c(F)c3F)ccc21 | – | 2000 | – | – | –
O=C([C@H]1CCN1S(=O)(=O)c1c(F)c(F)c(F)c(F)c1F)N(Cc1cnc(C2CCCCC2)cn1)c1ccc2c(=O)[nH]cnc2c1 | – | 4200 | – | – | –
O=C(NO)c1ccc(N(Cc2ccc(C3CCOCC3)cc2)C(=O)[C@H]2CCN2S(=O)(=O)c2c(F)c(F)c(F)c(F)c2F)cc1 | 2100 | 4000 | > 10 | 4.3 | –
COc1ccc(S(=O)(=O)Nc2cc(-c3c(O)ccc4ccccc34)c(O)c3ccccc23)cc1 [C-188-9] | – | – | 13.8 | – | EC50 [9]: 25.7 µM
O=C([C@H]1CCN1S(=O)(=O)c1c(F)c(F)c(F)c(F)c1F)N(Cc1ccc(C2CCCCC2)cn1)c1cc2[nH]ncc2cc1F | 3200 | 2300 | 4.8 | 4.9 | –
O=C(O)c1ccc(N(Cc2ccc(C3CCOCC3)nc2)C(=O)[C@H]2CCN2S(=O)(=O)c2c(F)c(F)c(F)c(F)c2F)cc1O | – | – | – | – | inhibition [7]: Active; inhibition [8]: Active

Compound | EC50 [1] [nM] | EC50 [2] [nM] | EC50 [5] [µM] | EC50 [6] [µM] | further results
Cn1cnc2cc(N(Cc3ccc(C4CCCCC4)cn3)C(=O)[C@H]3CCN3S(=O)(=O)c3c(F)c(F)c(F)c(F)c3F)ccc2c1=O | 2200 | 2100 | 3.2 | 4.7 | –
O=C([C@H]1CCN1S(=O)(=O)c1c(F)c(F)c(F)c(F)c1F)N(Cc1cnc(C2CCCCC2)cn1)c1cc2[nH]ncc2cc1F | 2000 | 2000 | 4.6 | 3.2 | –
O=C(O)c1ccc(N(Cc2ccc(C3CCCCC3)nc2)C(=O)[C@H]2CCN2S(=O)(=O)c2c(F)c(F)c(F)c(F)c2F)cc1O | – | – | – | – | inhibition [7]: Active; inhibition [8]: Active
COC(=O)c1ccc(N(Cc2ccc(C3CCCCC3)cn2)C(=O)[C@H]2CCN2S(=O)(=O)c2c(F)c(F)c(F)c(F)c2F)cc1O | – | 1800 | – | – | –
O=C([C@H]1CCN1S(=O)(=O)c1c(F)c(F)c(F)c(F)c1F)N(Cc1ccc(C2CCCCC2)cn1)c1ccc2c(=O)[nH]cnc2c1 | 1500 | 3300 | 3.6 | 4 | –
O=C(O)c1ccc(N(Cc2ccc(C3CCCCC3)cn2)C(=O)[C@H]2CCN2S(=O)(=O)c2c(F)c(F)c(F)c(F)c2F)cn1 | – | – | – | – | IC50 [4]: > 2 µM
O=C(NO)c1ccc(N(Cc2ccc(C3CCCCC3)cn2)C(=O)[C@H]2CCN2S(=O)(=O)c2c(F)c(F)c(F)c(F)c2F)c(F)c1 | 4200 | 5800 | – | – | –
O=C(NO)c1ccc(N(Cc2cnc(C3CCCCC3)cn2)C(=O)[C@H]2CCN2S(=O)(=O)c2c(F)c(F)c(F)c(F)c2F)cc1O | 5100 | 5200 | – | – | –
O=C(O)c1ccc(N(Cc2ccc(C3CCCC3)cc2)C(=O)[C@H]2CCN2S(=O)(=O)c2c(F)c(F)c(F)c(F)c2F)cc1O | – | – | – | – | inhibition [7]: Active; inhibition [8]: Active
O=C([C@H]1CCN1S(=O)(=O)c1c(F)c(F)c(F)c(F)c1F)N(Cc1ccc(C2CCCCC2)cc1)c1ccc2c(=O)[nH]ncc2c1 | 1100 | 1600 | 4.5 | 4.6 | –
O=C(O)c1cc(F)c(N(Cc2ccc(C3CCCCC3)cc2)C(=O)[C@H]2CCN2S(=O)(=O)c2c(F)c(F)c(F)c(F)c2F)cc1O | – | – | – | – | inhibition [7]: Active; inhibition [8]: Active
O=C(NO)c1ccc(N(Cc2ccc(C3CCCCC3)cc2)C(=O)[C@H]2CCN2S(=O)(=O)c2c(F)c(F)c(F)c(F)c2F)cc1O | 6400 | 5100 | 9.7 | 7.5 | inhibition [7]: Active; inhibition [8]: Active
O=C(NO)c1ccc(N(Cc2ccc(C3CCCC3)cc2)C(=O)[C@H]2CCN2S(=O)(=O)c2c(F)c(F)c(F)c(F)c2F)cc1 | 1800 | 3100 | 7.2 | 7.3 | –
O=C([C@H]1CCN1S(=O)(=O)c1c(F)c(F)c(F)c(F)c1F)N(Cc1ccc(C2CCCCC2)cc1)c1ccc2c(=O)[nH]ccc2c1 | 3800 | 1400 | 6.2 | 5.3 | –
O=C(NO)c1cc(F)c(N(Cc2ccc(C3CCOCC3)cc2)C(=O)[C@H]2CCN2S(=O)(=O)c2c(F)c(F)c(F)c(F)c2F)cc1O | – | 5100 | – | – | –
O=C([C@H]1CCN1S(=O)(=O)c1c(F)c(F)c(F)c(F)c1F)N(Cc1ccc(C2CCCCC2)cc1)c1cc2[nH]ncc2cc1F | – | 2400 | 9.4 | 8.1 | –
O=C(O)c1coc(N(Cc2ccc(C3CCCCC3)cc2)C(=O)[C@H]2CCN2S(=O)(=O)c2c(F)c(F)c(F)c(F)c2F)n1 | – | – | – | – | IC50 [4]: > 5 µM
O=C([C@H]1CCN1S(=O)(=O)c1c(F)c(F)c(F)c(F)c1F)N(Cc1ccc(C2CCCCC2)cn1)c1ccc2c(=O)[nH]ccc2c1 | 2000 | 1200 | 2.2 | 2.7 | –
O=C(NO)c1ccc(N(Cc2ccc(C3CCCCC3)cn2)C(=O)[C@H]2CCN2S(=O)(=O)c2c(F)c(F)c(F)c(F)c2F)cc1O | 6200 | – | – | – | –
